Values after ≈ are worked out from the molar mass of the structure shown.
Experiments:
[1] = test system: Bacillus thuringiensis; assay: Antibacterial activity against Bacillus thuringiensis after 12 hrs by MTT assay; type: functional, organism-based
Outline: (§1)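 MTT broth-dilution assay; drug-containing medium added to final concentrations of 320, 160, 40, 10, 2.5 and 0.25 µg/mL, each in triplicate. After 12 h, 25 µL of 5 mg/mL MTT in PBS added; after 4 h medium discarded, formazan dissolved in 150 µL DMSO with 10 min shaking, absorbance read at 490 nm; 50% inhibitory concentration reported.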

[2] = test system: Escherichia coli; assay: Antibacterial activity against Escherichia coli after 12 hrs by MTT assay; type: functional, organism-based; outline: as §1
[3] = test system: Pseudomonas aeruginosa; assay: Antibacterial activity against Pseudomonas aeruginosa after 12 hrs by MTT assay; type: functional, organism-based; outline: as §1
[4] = test system: Bacillus subtilis; assay: Antibacterial activity against Bacillus subtilis after 12 hrs by MTT assay; type: functional, organism-based; outline: as §1
[5] = Inhibition of Escherichia coli FabH expressed in Escherichia coli BL21 (DE3) after 25 mins
Outline: (§2)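 His-tagged FabH purified by Ni-NTA (IPTG 0.5 mM induction in kanamycin LB), stored at 2 mg/mL. 20 µL reaction: 20 mM Na2HPO4 pH 7.0, 0.5 mM DTT, 0.25 mM MgCl2, 2.5 µM holo-ACP, 1 nM FabH; after 1 min, 25 µM acetyl-CoA, 0.5 mM NADH, 0.5 mM NADPH added for 25 min; 3H incorporation by liquid scintillation; inhibitors from DMSO stock, final DMSO ≤2%; IC50 determined.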

[6] = Inhibition of Pseudomonas aeruginosa FabH after 25 mins; outline: as §2
[7] = Cytotoxicity against human macrophages assessed as change in morphology at 0.25 to 160 ug/ml after 24 hrs using Giemsa staining by phase contrast microscopic analysis; type: cell-based; conditions: macrophage
Outline: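 Confluent cells (100 µL stock suspension) grown to 90% confluency, medium replaced with serum-free DMEM, then exposed 24 h to 0.25 or 160 µg/mL test compound; cell morphology compared with untreated control after Giemsa staining under phase contrast microscopy.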

[8] = Cytotoxicity against human macrophages up to 160 ug/ml after 24 hrs by MTT assay; type: cell-based; conditions: macrophage
Outline: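 Cells grown to 90% confluency, switched to serum-free DMEM, exposed to various concentrations for 24 h; viability by MTT, read spectrophotometrically as absorbance difference 570 minus 630 nm.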

O=[N+]([O-])c1cnc(/C=C/c2ccc(Cl)cc2Cl)n1CCO
IC50 [1]: 36.7 µg/mL (≈ 112 µM) | IC50 [2]: > 200 µg/mL | IC50 [3]: 39.3 µg/mL (≈ 120 µM) | IC50 [4]: 57.1 µg/mL (≈ 174 µM)

COc1cccc(/C=C/c2ncc([N+](=O)[O-])n2CCO)c1
IC50 [1]: 12.1 µg/mL (≈ 41.8 µM) | IC50 [2]: > 200 µg/mL | IC50 [3]: 46.1 µg/mL (≈ 159 µM) | IC50 [4]: 26.2 µg/mL (≈ 90.6 µM)

O=[N+]([O-])c1ccccc1/C=C/c1ncc([N+](=O)[O-])n1CCO
IC50 [1]: 5.8 µg/mL (≈ 19.1 µM) | IC50 [2]: 157 µg/mL (≈ 517 µM) | IC50 [3]: 12.8 µg/mL (≈ 42.1 µM) | IC50 [4]: 11.8 µg/mL (≈ 38.8 µM)

COc1ccccc1/C=C/c1ncc([N+](=O)[O-])n1CCO
IC50 [1]: 37.3 µg/mL (≈ 129 µM) | IC50 [2]: 188 µg/mL (≈ 649 µM) | IC50 [3]: 20.4 µg/mL (≈ 70.5 µM) | IC50 [4]: 19.8 µg/mL (≈ 68.4 µM)

CCOC(OCC)c1ccc(/C=C/c2ncc([N+](=O)[O-])n2CCO)cc1
IC50 [5]: 4.2 µM | IC50 [1]: 5.9 µg/mL (≈ 16.3 µM) | IC50 [2]: 59.2 µg/mL (≈ 164 µM) | IC50 [3]: 70.3 µg/mL (≈ 195 µM) | IC50 [4]: 17.9 µg/mL (≈ 49.5 µM) | IC50 [6]: 15.9 µM

NC[C@H]1O[C@H](O[C@H]2[C@H](O)[C@@H](O[C@H]3O[C@H](CO)[C@@H](O)[C@H](N)[C@H]3O)[C@H](N)C[C@@H]2N)[C@H](O)[C@@H](O)[C@@H]1O [KANAMYCIN]
IC50 [5]: 3.1 µM | IC50 [6]: 6.7 µM

O=[N+]([O-])c1cnc(/C=C/c2cccc(Br)c2)n1CCO
IC50 [1]: 23.4 µg/mL (≈ 69.2 µM) | IC50 [2]: 116 µg/mL (≈ 342 µM) | IC50 [3]: 43.6 µg/mL (≈ 129 µM) | IC50 [4]: 24.4 µg/mL (≈ 72.2 µM)

O=[N+]([O-])c1cnc(/C=C/c2ccccc2Cl)n1CCO
IC50 [5]: 6.5 µM | IC50 [1]: 37.8 µg/mL (≈ 129 µM) | IC50 [2]: 175 µg/mL (≈ 595 µM) | IC50 [3]: 17.8 µg/mL (≈ 60.6 µM) | IC50 [4]: 2.9 µg/mL (≈ 9.87 µM) | IC50 [6]: 29.2 µM

O=[N+]([O-])c1cnc(/C=C/c2ccc(Cl)cc2)n1CCO
IC50 [1]: 32.1 µg/mL (≈ 109 µM) | IC50 [2]: > 200 µg/mL | IC50 [3]: 48.3 µg/mL (≈ 164 µM) | IC50 [4]: 32.8 µg/mL (≈ 112 µM)

O=[N+]([O-])c1cnc(/C=C/c2ccccc2)n1CCO
IC50 [1]: 49.5 µg/mL (≈ 191 µM) | IC50 [2]: > 200 µg/mL | IC50 [3]: 12.4 µg/mL (≈ 47.8 µM) | IC50 [4]: 49.3 µg/mL (≈ 190 µM)

O=[N+]([O-])c1cnc(/C=C/c2c(F)cccc2Cl)n1CCO
IC50 [1]: 25.3 µg/mL (≈ 81.2 µM) | IC50 [2]: 82.1 µg/mL (≈ 263 µM) | IC50 [3]: 38.1 µg/mL (≈ 122 µM) | IC50 [4]: 19.6 µg/mL (≈ 62.9 µM)

O=[N+]([O-])c1cnc(/C=C/c2cccc(F)c2)n1CCO
IC50 [1]: 55.1 µg/mL (≈ 199 µM) | IC50 [2]: 114 µg/mL (≈ 412 µM) | IC50 [3]: 16.8 µg/mL (≈ 60.6 µM) | IC50 [4]: 36.6 µg/mL (≈ 132 µM)

O=[N+]([O-])c1ccc(/C=C/c2ncc([N+](=O)[O-])n2CCO)cc1
IC50 [5]: 2.1 µM | Activity [7]: Non-toxic | IC50 [1]: 13.9 µg/mL (≈ 45.7 µM) | Activity [8]: Non-toxic | IC50 [2]: 36.4 µg/mL (≈ 120 µM) | IC50 [3]: 15.5 µg/mL (≈ 50.9 µM) | IC50 [4]: 9 µg/mL (≈ 29.6 µM) | IC50 [6]: 12.4 µM

O=[N+]([O-])c1cnc(/C=C/c2ccccc2Br)n1CCO
IC50 [1]: 9.3 µg/mL (≈ 27.5 µM) | IC50 [2]: > 200 µg/mL | IC50 [3]: 7.6 µg/mL (≈ 22.5 µM) | IC50 [4]: 27.9 µg/mL (≈ 82.5 µM)

O=[N+]([O-])c1cnc(/C=C/c2ccc(OCc3ccccc3)cc2)n1CCO
IC50 [5]: 3.4 µM | Activity [7]: Non-toxic | IC50 [1]: 9.8 µg/mL (≈ 26.8 µM) | Activity [8]: Non-toxic | IC50 [2]: 34.3 µg/mL (≈ 93.9 µM) | IC50 [3]: 14.5 µg/mL (≈ 39.7 µM) | IC50 [4]: 6.3 µg/mL (≈ 17.2 µM) | IC50 [6]: 7.9 µM

Cc1ccc(/C=C/c2ncc([N+](=O)[O-])n2CCO)cc1
IC50 [1]: 28.6 µg/mL (≈ 105 µM) | IC50 [2]: 145 µg/mL (≈ 530 µM) | IC50 [3]: 2.9 µg/mL (≈ 10.6 µM) | IC50 [4]: 42.6 µg/mL (≈ 156 µM)

COc1ccc(/C=C/c2ncc([N+](=O)[O-])n2CCO)cc1
IC50 [1]: 67.4 µg/mL (≈ 233 µM) | IC50 [2]: 89.1 µg/mL (≈ 308 µM) | IC50 [3]: 30.2 µg/mL (≈ 104 µM) | IC50 [4]: 146 µg/mL (≈ 506 µM)

CC(C)(S)[C@@H](N)C(=O)O [PENICILLAMINE]
IC50 [1]: 6.3 µg/mL (≈ 42.2 µM) | IC50 [2]: 42.3 µg/mL (≈ 283 µM) | IC50 [3]: 5.8 µg/mL (≈ 38.9 µM) | IC50 [4]: 6.3 µg/mL (≈ 42.2 µM)

O=[N+]([O-])c1cnc(/C=C/c2cccc(Cl)c2)n1CCO
IC50 [1]: 25.7 µg/mL (≈ 87.5 µM) | IC50 [2]: 119 µg/mL (≈ 406 µM) | IC50 [3]: 14.7 µg/mL (≈ 50 µM) | IC50 [4]: 40.7 µg/mL (≈ 139 µM)

O=[N+]([O-])c1cnc(/C=C/c2ccc3ccccc3c2)n1CCO
IC50 [5]: 11 µM | IC50 [1]: 11.9 µg/mL (≈ 38.5 µM) | IC50 [2]: > 200 µg/mL | IC50 [3]: 19.8 µg/mL (≈ 64 µM) | IC50 [4]: 3.6 µg/mL (≈ 11.6 µM) | IC50 [6]: 10.2 µM

CN(C)c1ccc(/C=C/c2ncc([N+](=O)[O-])n2CCO)cc1
IC50 [5]: 10.2 µM | IC50 [1]: 7.2 µg/mL (≈ 23.8 µM) | IC50 [2]: 88 µg/mL (≈ 291 µM) | IC50 [3]: 121 µg/mL (≈ 400 µM) | IC50 [4]: 17.2 µg/mL (≈ 56.9 µM) | IC50 [6]: 25.6 µM

O=[N+]([O-])c1cnc(/C=C/c2ccc(F)cc2)n1CCO
IC50 [5]: 16.5 µM | IC50 [1]: 12.5 µg/mL (≈ 45.1 µM) | IC50 [2]: 57.2 µg/mL (≈ 206 µM) | IC50 [3]: 1.7 µg/mL (≈ 6.13 µM) | IC50 [4]: 8.8 µg/mL (≈ 31.7 µM) | IC50 [6]: 22.5 µM

O=[N+]([O-])c1cccc(/C=C/c2ncc([N+](=O)[O-])n2CCO)c1
IC50 [1]: 7 µg/mL (≈ 23 µM) | IC50 [2]: > 200 µg/mL | IC50 [3]: 74.6 µg/mL (≈ 245 µM) | IC50 [4]: 53.1 µg/mL (≈ 175 µM)

O=[N+]([O-])c1cnc(/C=C/c2ccc(Br)cc2)n1CCO
IC50 [1]: 19.2 µg/mL (≈ 56.8 µM) | IC50 [2]: 119 µg/mL (≈ 353 µM) | IC50 [3]: 32.2 µg/mL (≈ 95.2 µM) | IC50 [4]: 114 µg/mL (≈ 336 µM)

O=[N+]([O-])c1cnc(/C=C/c2cccc3ccccc23)n1CCO
IC50 [1]: 8.6 µg/mL (≈ 27.8 µM) | IC50 [2]: 153 µg/mL (≈ 496 µM) | IC50 [3]: 13.1 µg/mL (≈ 42.4 µM) | IC50 [4]: 13.6 µg/mL (≈ 44 µM)

O=[N+]([O-])c1cnc(/C=C/c2ccccc2F)n1CCO
IC50 [5]: 4.4 µM | IC50 [1]: 29.9 µg/mL (≈ 108 µM) | IC50 [2]: > 200 µg/mL | IC50 [3]: 6.8 µg/mL (≈ 24.5 µM) | IC50 [4]: 61.5 µg/mL (≈ 222 µM) | IC50 [6]: 19.2 µM

— ChEMBL document CHEMBL3124827, “Design and synthesis of 2-styryl of 5-Nitroimidazole derivatives and antimicrobial activities as FabH inhibitors” (Eur J Med Chem, 2014)
